This is an account of results in ChEMBL document CHEMBL1125361, “Effect of modification of the basic residues of dynorphin A-(1-13) amide on kappa opioid receptor selectivity and opioid activity” (J Med Chem, 1992).

For test [1], the target named is Opioid receptor (mu and kappa) (Cavia porcellus, UniProt P41144+P97266). Put plainly: Opioid receptor activity in guinea pig ileum. In kind it is functional, tissue-based. A digest of the protocol: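 Isolated guinea pig ileum in tissue bath, agonist dose-response curves. When norbinaltorphimine was used, the antagonist was added 10 min before the agonist dose-response determination.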

The species entered for a further test is Cavia porcellus. Put plainly: Potency was evaluated in guinea pig ileum relative to Dynorphin A. In kind it is functional. An outline of the steps:
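Isolated guinea pig ileum; agonist dose–response curves were determined. In the experiments using norbinaltorphimine, the antagonist was added to the tissue bath 10 min before the agonist dose–response curve was run.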

For test [2], the target named is Kappa-type opioid receptor (Cavia porcellus, UniProt P41144). Put plainly: Inhibition of [3H]- bremazocine to opioid receptor kappa of guinea pig […] membranes was determined. A digest of the protocol: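 Guinea pig cerebellar membranes labelled with [3H]bremazocine at 4 °C with bestatin and 100 nM DAMGO present. Nonspecific binding defined with 1 μM Dyn A-(1-13)NH2. Ki from Cheng-Prusoff using KD 0.0549 nM for [3H]bremazocine.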

Test [3] has as its target Delta-type opioid receptor (Rattus norvegicus, UniProt P33533). Put plainly: Inhibition of [3H]DPDPE to opioid receptor delta of rat fore brain membranes was determined. The format is cell membranes, Membrane. An outline of the steps:
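[3H]DPDPE displacement from rat forebrain membranes at 4 °C, peptidase inhibitors included. Nonspecific binding taken with 10 μM unlabeled DPDPE. Cheng-Prusoff Ki using KD 7.63 nM.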

For a further test, the target named is Mu-type opioid receptor (Rattus norvegicus, UniProt P33535). Put plainly: Inhibition of [3H]DAMGO to opioid receptor mu of rat fore brain membranes was determined. In kind it is cell membranes, Membrane. A digest of the protocol: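 Rat forebrain membranes with [3H]DAMGO at 4 °C in presence of peptidase inhibitors. Nonspecific binding defined by 10 μM levorphanol. Ki derived via Cheng-Prusoff, KD 0.314 nM.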
Mu-type opioid receptor, sequence (P33535 whole entry): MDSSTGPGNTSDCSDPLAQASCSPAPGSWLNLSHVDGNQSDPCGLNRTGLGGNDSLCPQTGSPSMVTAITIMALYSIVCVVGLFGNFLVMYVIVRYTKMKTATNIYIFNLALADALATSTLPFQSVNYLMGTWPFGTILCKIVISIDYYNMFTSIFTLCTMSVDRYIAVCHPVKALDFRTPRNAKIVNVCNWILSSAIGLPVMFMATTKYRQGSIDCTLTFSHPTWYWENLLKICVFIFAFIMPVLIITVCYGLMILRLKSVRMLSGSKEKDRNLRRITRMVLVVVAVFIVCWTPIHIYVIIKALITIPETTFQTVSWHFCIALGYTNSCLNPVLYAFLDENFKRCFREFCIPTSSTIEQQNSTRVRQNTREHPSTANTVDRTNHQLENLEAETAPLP

Kappa-type opioid receptor, sequence (P41144 whole entry): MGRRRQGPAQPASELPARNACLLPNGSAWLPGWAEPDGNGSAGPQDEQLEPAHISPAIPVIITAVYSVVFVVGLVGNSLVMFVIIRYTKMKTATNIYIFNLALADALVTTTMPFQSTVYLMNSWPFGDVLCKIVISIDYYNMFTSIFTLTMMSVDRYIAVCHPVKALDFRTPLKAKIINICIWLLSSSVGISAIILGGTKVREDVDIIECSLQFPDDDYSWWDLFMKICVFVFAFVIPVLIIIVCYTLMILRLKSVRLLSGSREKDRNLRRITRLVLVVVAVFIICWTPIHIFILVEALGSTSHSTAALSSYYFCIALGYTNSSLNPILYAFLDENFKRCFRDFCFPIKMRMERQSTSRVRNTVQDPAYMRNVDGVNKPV
Delta-type opioid receptor, sequence (P33533 whole entry): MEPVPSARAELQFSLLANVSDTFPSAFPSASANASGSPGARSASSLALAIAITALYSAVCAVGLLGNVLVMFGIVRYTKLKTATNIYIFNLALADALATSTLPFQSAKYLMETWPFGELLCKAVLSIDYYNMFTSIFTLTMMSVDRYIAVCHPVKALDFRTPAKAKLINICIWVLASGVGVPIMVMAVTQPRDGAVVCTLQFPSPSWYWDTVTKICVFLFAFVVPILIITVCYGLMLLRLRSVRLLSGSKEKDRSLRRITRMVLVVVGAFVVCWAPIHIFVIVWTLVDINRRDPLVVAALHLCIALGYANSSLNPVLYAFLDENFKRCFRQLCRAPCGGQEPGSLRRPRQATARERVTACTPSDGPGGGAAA

For the molecule “H-YGGFLRRIKPKLK-NH2 [listing 1 of 2 here]”, the concentration for half-maximal inhibition (IC50) in test [1] is 270 pM. In addition, in the test filed under Cavia porcellus, the Relative potency came out at 89%.
Molecule `CC[C@H](C)[C@H](NC(=O)[C@H](CCCN=C(N)N)NC(=O)[C@H](CCCN=C(N)N)NC(=O)[C@H](CC(C)C)NC(=O)[C@H](Cc1ccccc1)NC(=O)CNC(=O)CNC(=O)[C@@H](N)Cc1ccc(O)cc1)C(=O)N[C@@H](CCCCNC(C)=O)C(=O)N1CCC[C@H]1C(=O)N[C@@H](CCCCN)C(=O)N[C@@H](CC(C)C)C(=O)N[C@@H](CCCCN)C(N)=O` gave an IC50 in test [1] of 260 pM. The Ki in test [2] worked out at 4.2 pM; in test [3], 1300 pM; on Mu-type opioid receptor, 43 pM. Further, the Relative potency in the test filed under Cavia porcellus is given as 91%.
The molecule `CC[C@H](C)[C@H](NC(=O)[C@H](CCCN=C(N)N)NC(=O)[C@H](CCCN=C(N)N)NC(=O)[C@H](CC(C)C)NC(=O)[C@H](Cc1ccccc1)NC(=O)CNC(=O)CNC(=O)[C@@H](N)Cc1ccc(O)cc1)C(=O)N[C@@H](CCCN=C(N)N)C(=O)N1CCC[C@H]1C(=O)N[C@@H](CCCCNC(C)=O)C(=O)N[C@@H](CC(C)C)C(=O)N[C@@H](CCCCN)C(N)=O` came in with an IC50 in test [1] of 160 pM. Besides, the inhibition constant (Ki) was determined as 53 pM in test [2], 450 pM in test [3] and 30 pM at Mu-type opioid receptor. The Relative potency in the test listed under Cavia porcellus is on record as 148%.
In the case of “H-YGGFLKRIRPKLK-NH2 [listing 1 of 2 here]”, the concentration for half-maximal inhibition (IC50) in test [1] was 250 pM. In the test listed under Cavia porcellus, this molecule displayed a Relative potency of 94%.
With “H-YGGFLRKIRPKLK-NH2 [listing 1 of 2 here]”, the concentration for half-maximal inhibition (IC50) in test [1] amounted to 190 pM. Moreover, the Relative potency in the test listed under Cavia porcellus is recorded as 122%.
Consider “H-YGGFLRKIRPKLK-NH2 [listing 2 of 2 here]”, for which the inhibition constant (Ki) in test [2] came out at 21 pM; in test [3], 1600 pM; at Mu-type opioid receptor, 55 pM.
Take `CC[C@H](C)[C@H](NC(=O)[C@H](CCCN=C(N)N)NC(=O)[C@H](CCCN=C(N)N)NC(=O)[C@H](CC(C)C)NC(=O)[C@H](Cc1ccccc1)NC(=O)CNC(=O)CNC(=O)[C@@H](N)Cc1ccc(O)cc1)C(=O)N[C@@H](CCCN=C(N)N)C(=O)N1CCC[C@H]1C(=O)N[C@@H](CCCCN)C(=O)N[C@@H](CC(C)C)C(=O)N[C@@H](CCCCNC(C)=O)C(N)=O`: the IC50 in test [1] turned out to be 190 pM. The Ki in test [2] worked out at 150 pM; in test [3] it was 4600 pM; at Mu-type opioid receptor it was 61 pM. Further, the Relative potency in the test filed under Cavia porcellus was 126%.
As to “H-YGGFLKRIRPKLK-NH2 [listing 2 of 2 here]”, the inhibitory constant (Ki) is 20 pM in test [2], 5900 pM in test [3] and 75 pM on Mu-type opioid receptor.
Take H-YGGFLRK(Ac)IRPKLK-NH2: the half-inhibitory concentration (IC50) in test [1] turned out to be 340 pM. Besides, the inhibition constant Ki worked out at 140 pM in test [2], 1100 pM in test [3] and 180 pM at Mu-type opioid receptor. Further, in the test filed under Cavia porcellus, the Relative potency is 69%.
`CC[C@H](C)[C@H](NC(=O)[C@H](CCCN=C(N)N)NC(=O)[C@H](CCCN=C(N)N)NC(=O)[C@H](CC(C)C)NC(=O)[C@H](Cc1ccccc1)NC(=O)CNC(=O)CNC(=O)[C@@H](N)Cc1ccc(O)cc1)C(=O)N[C@@H](CCCN=C(N)N)C(=O)N1CCC[C@H]1C(=O)N[C@@H](CCCCN)C(=O)N[C@@H](CC(C)C)C(=O)N[C@@H](CCCCN)C(N)=O` yielded an IC50 in test [1] of 240 pM. Moreover, the Ki in test [2] stood at 23 pM; in test [3], 1900 pM; at Mu-type opioid receptor, 400 pM. The molecule also gave a Relative potency in the test listed under Cavia porcellus of 100%.
Regarding “H-YGGFLRRIKPKLK-NH2 [listing 2 of 2 here]”, the results for the Ki (in test [2]; in test [3]; at Mu-type opioid receptor) were 6.7 pM, 1900 pM and 46 pM, respectively.
Turning to H-YGGFLK(Ac)RIRPKLK-NH2, the IC50 in test [1] is 640 pM. Besides, the inhibitory constant (Ki) in test [2] was determined as 24 pM; in test [3], 420 pM; at Mu-type opioid receptor, 18 pM. The Relative potency in the test listed under Cavia porcellus was 37%.

What is called IC50 is the concentration that inhibits the measured activity by half. A lower IC50 goes with inhibition by little substance. As usually defined, the Ki is the equilibrium dissociation constant of an inhibitor or competing ligand from its target. Low readings indicate higher affinity, high ones lower affinity.
